Results as given in ChEMBL document CHEMBL1806459, “Discovery of N-(1-ethylpropyl)-[3-methoxy-5-(2-methoxy-4-trifluoromethoxyphenyl)-6-methyl-pyrazin-2-yl]amine 59 (NGD 98-2): an orally active corticotropin releasing factor-1 (CRF-1) receptor antagonist” (J Med Chem, 2011).
Activity calls are given as the source filed them. The rule behind the calls is not given here.

Columns and labels:
[1] = target: Epidermal growth factor receptor (Homo sapiens) (UniProt P00533); test: Inhibition of EGFR receptor at 4 uM
In short: (§1)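 Selectivity panel of 69 targets, test compound at 4 μM, a level set by aqueous solubility limits; percent inhibition recorded per target.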

[2] = target: Histamine H1 receptor (Homo sapiens) (UniProt P35367); test: Inhibition of Histamine H1 receptor at 4 uM; in short: as §1
[3] = target: Histamine H3 receptor (Homo sapiens) (UniProt Q9Y5N1); test: Inhibition of Histamine H3 receptor at 4 uM; in short: as §1
[4] = target: Insulin receptor (Homo sapiens) (UniProt P06213); test: Inhibition of Insulin receptor at 4 uM; in short: as §1
[5] = Inhibition of Choline transporter at 4 uM; in short: as §1
[6] = Inhibition of Opiate receptor at 4 uM
In short: (§2)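 Single-concentration screen within a 69-target selectivity panel. The test concentration was 4 μM, a level set by the compound's limited aqueous solubility.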

[7] = Inhibition of Sigma opiate receptor at 4 uM; in short: as §2
[8] = target: Vasoactive intestinal polypeptide receptor 1 (Homo sapiens) (UniProt P32241); test: Inhibition of VPAC1 receptor at 4 uM; in short: as §2
[9] = Inhibition of diltiazem calcium channel at 4 uM; in short: as §2
[10] = Inhibition of Sodium channel site 2 at 4 uM; in short: as §2
[11] = Inhibition of phosphodiesterase 2 at 4 uM; in short: as §2
Rattus norvegicus [12] = test: Antihyperlocomotion activity in Wistar rat assessed as decrease in CRF-induced hyperlocomotion at 10 mg/kg, po administered 3 hrs before CRF challenge measured after 1 hr; assay type: functional, organism-based; set-up: dose 10 mg/kg
In short: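 Rats received 0.3 μg CRF intracerebroventricularly, with oral pretreatment 3 h before in vehicle TPGS. Readout was movement time (locomotor activity), compared against TPGS/CRF controls.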

Rattus norvegicus [13] = test: Toxicity in Sprague-Dawley rat assessed as effect on horizontal movement at 3 mg/kg, po measured after 3 hrs for 1 hr; assay type: organism-based; set-up: dose 3 mg/kg, route oral; conditions: in vivo
In short: (§3)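 Rats not habituated to the test environment, dosed orally at 3, 10 and 30 mg/kg. Spontaneous locomotor activity recorded after dosing: horizontal activity as movement time, plus vertical activity (rearing). Test run to exclude sedation.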

Rattus norvegicus [14] = test: Toxicity in Sprague-Dawley rat assessed as effect on horizontal movement at 30 mg/kg, po measured after 3 hrs for 1 hr; assay type: organism-based; set-up: dose 30 mg/kg, route oral; conditions: in vivo; in short: as §3
Rattus norvegicus [15] = test: Toxicity in Sprague-Dawley rat assessed as effect on vertical activity at 10 mg/kg, po measured after 3 hrs for 1 hr; assay type: organism-based; set-up: dose 10 mg/kg, route oral; conditions: in vivo; in short: as §3
Rattus norvegicus [16] = test: Decrease in restrained-stress induced […] release in plasma of Sprague-Dawley rat at 10 mg/kg, po pretreated with compound for 3 hrs by radioimmunoassay; assay type: functional, organism-based; set-up: dose 10 mg/kg
In short: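 Rats orally pretreated, then restrained for 10 min to induce stress. Plasma ACTH measured and compared with vehicle/no-stress and vehicle/stress groups.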

[17] = Ratio of drug level in brain to plasma of rat at 1 mg/kg, iv; assay type: ADME, organism-based; set-up: dose 1 mg/kg, route intravenous; conditions: read-out: BPR
In short: (§4)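 Rat pharmacokinetics: compounds given iv (1 or 3 mg/kg) and po (5 or 10 mg/kg) in 2% Vitamin E TPGS (tocopheryl polyethylene glycol 1000 succinate). Plasma sampled over 24 h for Cmax, Tmax, AUC0–24 h, T1/2, clearance, Vss and oral bioavailability. Brain to plasma ratio also measured.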

[18] = Ratio of drug level in brain to plasma of rat at 10 mg/kg, po; assay type: ADME, organism-based; set-up: dose 10 mg/kg, route oral; conditions: read-out: BPR; in short: as §4
[19] = Plasma protein binding in human; assay type: ADME, cell-free; conditions: read-out: PPB (converted)
In short: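 Binding to human plasma protein measured as percent bound.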

[20] = target: Adenosine receptor A1 (Homo sapiens) (UniProt P30542); test: Inhibition of adenosine A1 receptor at 4 uM; in short: as §2
[21] = Inhibition of adenosine A2 receptor at 4 uM; in short: as §2
[22] = target: Adenosine receptor A3 (Homo sapiens) (UniProt P0DMS8); test: Inhibition of adenosine A3 receptor at 4 uM; in short: as §2
[23] = target: Alpha-2A adrenergic receptor (Homo sapiens) (UniProt P08913); test: Inhibition of adrenergic alpha 2 receptor at 4 uM; in short: as §2
[24] = target: Beta-2 adrenergic receptor (Homo sapiens) (UniProt P07550); test: Inhibition of adrenergic beta 2 receptor at 4 uM; in short: as §2
[25] = target: Sodium-dependent noradrenaline transporter (Homo sapiens) (UniProt P23975); test: Inhibition of norepinephrine transporter at 4 uM; in short: as §2
[26] = target: Type-1 angiotensin II receptor (Homo sapiens) (UniProt P30556); test: Inhibition of angiotensin AT1 receptor at 4 uM; in short: as §2
[27] = target: Type-2 angiotensin II receptor (Homo sapiens) (UniProt P50052); test: Inhibition of angiotensin AT2 receptor at 4 uM; in short: as §2
[28] = Inhibition of bombesin receptor at 4 uM; in short: as §2
[29] = target: B2 bradykinin receptor (Homo sapiens) (UniProt P30411); test: Inhibition of bradykinin B2 receptor at 4 uM; in short: as §2
[30] = target: Cannabinoid receptor 2 (Homo sapiens) (UniProt P34972); test: Inhibition of cannabinoid CB2 receptor at 4 uM; in short: as §2
[31] = Inhibition of GABA-A at 4 uM; in short: as §1
[32] = target: Sodium- and chloride-dependent betaine transporter (Homo sapiens) (UniProt P48065); test: Inhibition of GABA transporter at 4 uM; in short: as §1
[33] = Half life in rat microsomes; assay type: ADME, Microsome
In short: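 Stability in human or rat liver microsomes; half-life (T1/2, min) of compound turnover reported.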

[34] = target: T1, Corticotropin-releasing factor receptor 1 (Homo sapiens, UniProt P34998); test: Inhibition of human CRF-1 receptor expressed in human IMR-32 cells assessed as effect on cAMP production by ELISA in presence of 3 nM CRF; assay type: functional, cell-based
T1 sequence (P34998 whole entry): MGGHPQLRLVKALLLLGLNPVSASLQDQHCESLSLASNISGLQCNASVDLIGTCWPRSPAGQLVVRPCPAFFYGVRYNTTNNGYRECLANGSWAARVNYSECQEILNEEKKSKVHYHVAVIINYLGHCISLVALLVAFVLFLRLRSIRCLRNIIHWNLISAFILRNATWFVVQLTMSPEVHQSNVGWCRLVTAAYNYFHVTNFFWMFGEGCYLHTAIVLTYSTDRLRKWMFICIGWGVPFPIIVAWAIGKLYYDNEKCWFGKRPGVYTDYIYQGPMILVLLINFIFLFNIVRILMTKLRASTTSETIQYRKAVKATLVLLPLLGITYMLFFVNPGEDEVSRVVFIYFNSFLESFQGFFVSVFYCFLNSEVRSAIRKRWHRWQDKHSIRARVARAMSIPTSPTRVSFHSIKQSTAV

[35] = Cmax in rat at 10 mg/kg, po; assay type: ADME, organism-based; set-up: dose 10 mg/kg, route oral; conditions: in vivo
[36] = Volume of distribution at steady state in rat at 1 mg/kg, iv; assay type: ADME, organism-based; set-up: dose 1 mg/kg, route intravenous; conditions: in vivo, read-out: Vdss; in short: as §4
[37] = Bioavailability in rat at 1 mg/kg, […]; assay type: ADME, organism-based; conditions: in vivo
In short: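 Rat PK with paired iv and oral dosing, vehicle 2% Vitamin E TPGS. Clearance and Vss from the iv arm; oral bioavailability F from comparing exposure after oral and iv doses.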

Rattus norvegicus [38] = test: Oral bioavailability in rat at 10 mg/kg; assay type: ADME, organism-based; conditions: in vivo; in short: as §4
[39] = target: Corticotropin-releasing factor receptor 1 (Homo sapiens) (UniProt P34998); conditions: IMR-32, 10 uM

Chain of Histamine H1 receptor (Homo sapiens) (P35367 whole entry): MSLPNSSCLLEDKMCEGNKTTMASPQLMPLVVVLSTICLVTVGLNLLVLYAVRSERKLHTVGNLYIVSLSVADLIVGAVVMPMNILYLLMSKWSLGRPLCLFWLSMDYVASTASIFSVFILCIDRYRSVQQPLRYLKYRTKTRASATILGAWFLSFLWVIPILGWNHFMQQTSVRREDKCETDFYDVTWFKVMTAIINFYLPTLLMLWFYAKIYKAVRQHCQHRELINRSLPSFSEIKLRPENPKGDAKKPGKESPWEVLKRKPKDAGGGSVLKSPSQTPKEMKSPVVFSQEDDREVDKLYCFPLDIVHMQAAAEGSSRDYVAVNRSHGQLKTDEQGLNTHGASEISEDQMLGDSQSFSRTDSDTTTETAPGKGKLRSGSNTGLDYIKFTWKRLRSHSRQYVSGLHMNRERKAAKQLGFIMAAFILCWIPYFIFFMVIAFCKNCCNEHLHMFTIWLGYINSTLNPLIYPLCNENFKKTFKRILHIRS
Chain of Adenosine receptor A3 (Homo sapiens) (P0DMS8 whole entry): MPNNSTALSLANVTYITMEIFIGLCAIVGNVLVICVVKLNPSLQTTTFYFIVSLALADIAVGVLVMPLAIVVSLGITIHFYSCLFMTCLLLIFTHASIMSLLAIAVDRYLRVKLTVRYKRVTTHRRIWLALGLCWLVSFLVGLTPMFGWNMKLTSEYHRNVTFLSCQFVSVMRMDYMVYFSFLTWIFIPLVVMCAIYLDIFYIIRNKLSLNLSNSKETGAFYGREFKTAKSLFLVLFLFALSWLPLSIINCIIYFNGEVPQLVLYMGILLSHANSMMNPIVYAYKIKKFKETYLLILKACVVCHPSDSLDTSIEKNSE
Chain of Vasoactive intestinal polypeptide receptor 1 (Homo sapiens) (P32241 whole entry): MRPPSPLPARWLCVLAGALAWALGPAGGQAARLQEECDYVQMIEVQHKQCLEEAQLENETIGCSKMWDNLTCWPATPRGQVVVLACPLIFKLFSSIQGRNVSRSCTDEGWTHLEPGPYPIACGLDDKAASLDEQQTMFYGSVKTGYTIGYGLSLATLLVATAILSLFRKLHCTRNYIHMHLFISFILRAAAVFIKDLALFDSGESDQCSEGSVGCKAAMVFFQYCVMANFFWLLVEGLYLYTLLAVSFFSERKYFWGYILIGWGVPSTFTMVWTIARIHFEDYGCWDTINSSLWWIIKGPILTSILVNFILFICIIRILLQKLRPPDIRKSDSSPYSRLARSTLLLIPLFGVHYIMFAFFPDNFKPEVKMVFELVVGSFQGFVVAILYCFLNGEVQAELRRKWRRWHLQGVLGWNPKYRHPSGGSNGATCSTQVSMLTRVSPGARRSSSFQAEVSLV
Chain of Histamine H3 receptor (Homo sapiens) (Q9Y5N1 whole entry): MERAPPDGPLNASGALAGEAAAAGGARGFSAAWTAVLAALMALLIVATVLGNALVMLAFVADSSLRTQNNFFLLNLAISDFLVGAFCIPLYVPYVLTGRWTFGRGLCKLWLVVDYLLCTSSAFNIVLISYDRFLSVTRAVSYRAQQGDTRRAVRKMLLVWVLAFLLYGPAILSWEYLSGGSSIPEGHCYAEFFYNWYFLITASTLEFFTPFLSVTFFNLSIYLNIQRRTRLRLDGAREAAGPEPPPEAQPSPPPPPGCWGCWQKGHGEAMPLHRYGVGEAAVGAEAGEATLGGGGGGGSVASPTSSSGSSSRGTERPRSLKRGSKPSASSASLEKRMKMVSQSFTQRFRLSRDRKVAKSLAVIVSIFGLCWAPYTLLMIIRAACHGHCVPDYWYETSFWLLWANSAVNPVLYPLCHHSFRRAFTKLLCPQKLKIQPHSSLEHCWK
Chain of Epidermal growth factor receptor (Homo sapiens) (P00533 whole entry): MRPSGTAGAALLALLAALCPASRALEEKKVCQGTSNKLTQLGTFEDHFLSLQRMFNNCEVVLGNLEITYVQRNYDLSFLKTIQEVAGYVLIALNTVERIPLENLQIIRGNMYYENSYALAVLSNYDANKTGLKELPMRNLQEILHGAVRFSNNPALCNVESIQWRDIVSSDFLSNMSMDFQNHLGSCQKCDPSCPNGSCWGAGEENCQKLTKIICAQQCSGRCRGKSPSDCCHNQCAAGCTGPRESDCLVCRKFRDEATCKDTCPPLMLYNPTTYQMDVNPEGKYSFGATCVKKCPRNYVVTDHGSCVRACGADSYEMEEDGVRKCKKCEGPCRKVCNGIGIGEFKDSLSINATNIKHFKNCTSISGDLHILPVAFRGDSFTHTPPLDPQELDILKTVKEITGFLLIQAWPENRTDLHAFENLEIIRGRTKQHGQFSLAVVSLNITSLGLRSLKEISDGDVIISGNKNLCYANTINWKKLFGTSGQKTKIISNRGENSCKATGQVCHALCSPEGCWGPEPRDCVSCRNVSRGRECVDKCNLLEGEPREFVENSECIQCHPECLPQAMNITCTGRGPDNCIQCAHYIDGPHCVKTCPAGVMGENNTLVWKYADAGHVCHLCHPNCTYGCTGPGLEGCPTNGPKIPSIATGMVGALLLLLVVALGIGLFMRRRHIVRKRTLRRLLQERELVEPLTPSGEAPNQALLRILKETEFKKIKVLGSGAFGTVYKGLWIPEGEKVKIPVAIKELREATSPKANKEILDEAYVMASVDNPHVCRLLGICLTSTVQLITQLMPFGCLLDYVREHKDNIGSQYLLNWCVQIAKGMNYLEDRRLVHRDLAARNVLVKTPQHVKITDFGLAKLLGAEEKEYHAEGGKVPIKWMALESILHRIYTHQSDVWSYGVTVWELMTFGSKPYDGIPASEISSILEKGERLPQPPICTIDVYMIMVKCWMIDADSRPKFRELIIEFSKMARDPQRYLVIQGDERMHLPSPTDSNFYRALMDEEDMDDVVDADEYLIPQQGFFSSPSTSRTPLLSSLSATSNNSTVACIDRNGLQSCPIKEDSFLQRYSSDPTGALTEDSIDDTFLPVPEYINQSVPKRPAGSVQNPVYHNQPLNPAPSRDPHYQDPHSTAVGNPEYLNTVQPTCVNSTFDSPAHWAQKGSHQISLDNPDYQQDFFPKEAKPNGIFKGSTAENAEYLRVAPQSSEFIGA
Chain of Beta-2 adrenergic receptor (Homo sapiens) (P07550 whole entry, looked up): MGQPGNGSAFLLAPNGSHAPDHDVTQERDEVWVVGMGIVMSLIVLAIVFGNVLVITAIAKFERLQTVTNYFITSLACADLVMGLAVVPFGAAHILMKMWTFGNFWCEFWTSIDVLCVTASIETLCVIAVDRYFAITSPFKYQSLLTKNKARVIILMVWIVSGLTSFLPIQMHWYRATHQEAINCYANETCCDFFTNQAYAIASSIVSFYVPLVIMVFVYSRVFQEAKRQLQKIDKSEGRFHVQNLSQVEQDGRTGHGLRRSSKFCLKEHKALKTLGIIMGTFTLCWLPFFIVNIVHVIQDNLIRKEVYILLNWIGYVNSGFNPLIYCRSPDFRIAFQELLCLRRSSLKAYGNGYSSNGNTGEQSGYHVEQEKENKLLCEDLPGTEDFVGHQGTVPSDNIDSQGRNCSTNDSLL
Chain of Adenosine receptor A1 (Homo sapiens) (P30542 whole entry): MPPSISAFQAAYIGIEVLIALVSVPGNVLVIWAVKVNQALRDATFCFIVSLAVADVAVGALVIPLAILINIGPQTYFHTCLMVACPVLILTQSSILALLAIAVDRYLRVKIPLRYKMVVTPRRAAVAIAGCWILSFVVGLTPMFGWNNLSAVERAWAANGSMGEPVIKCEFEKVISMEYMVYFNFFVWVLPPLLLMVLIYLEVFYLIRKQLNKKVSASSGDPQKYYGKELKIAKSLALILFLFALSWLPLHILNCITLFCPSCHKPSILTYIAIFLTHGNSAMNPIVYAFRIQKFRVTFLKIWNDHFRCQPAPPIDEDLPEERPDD
Chain of Type-1 angiotensin II receptor (Homo sapiens) (P30556 whole entry): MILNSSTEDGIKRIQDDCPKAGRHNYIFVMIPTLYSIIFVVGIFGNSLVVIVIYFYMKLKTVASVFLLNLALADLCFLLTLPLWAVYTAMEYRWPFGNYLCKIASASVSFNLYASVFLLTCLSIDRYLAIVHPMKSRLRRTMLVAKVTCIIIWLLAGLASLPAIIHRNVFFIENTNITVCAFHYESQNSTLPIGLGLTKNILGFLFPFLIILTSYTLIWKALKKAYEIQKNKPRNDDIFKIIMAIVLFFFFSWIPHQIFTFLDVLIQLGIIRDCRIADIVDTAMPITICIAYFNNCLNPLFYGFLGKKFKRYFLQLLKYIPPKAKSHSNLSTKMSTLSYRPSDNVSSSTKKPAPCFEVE
Chain of Alpha-2A adrenergic receptor (Homo sapiens) (P08913 whole entry): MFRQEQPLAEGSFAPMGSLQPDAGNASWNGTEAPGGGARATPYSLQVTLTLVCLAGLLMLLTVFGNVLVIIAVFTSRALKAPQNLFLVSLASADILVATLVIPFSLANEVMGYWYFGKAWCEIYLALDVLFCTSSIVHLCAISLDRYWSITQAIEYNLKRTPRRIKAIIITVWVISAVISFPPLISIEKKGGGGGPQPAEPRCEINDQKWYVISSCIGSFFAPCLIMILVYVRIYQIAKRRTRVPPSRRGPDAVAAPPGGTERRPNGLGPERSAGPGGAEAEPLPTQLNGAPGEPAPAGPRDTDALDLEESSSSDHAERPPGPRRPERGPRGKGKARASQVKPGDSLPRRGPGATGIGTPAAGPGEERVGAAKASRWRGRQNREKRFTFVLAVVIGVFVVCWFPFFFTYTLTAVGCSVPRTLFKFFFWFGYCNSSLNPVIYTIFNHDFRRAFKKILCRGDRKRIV
Chain of Type-2 angiotensin II receptor (Homo sapiens) (P50052 whole entry): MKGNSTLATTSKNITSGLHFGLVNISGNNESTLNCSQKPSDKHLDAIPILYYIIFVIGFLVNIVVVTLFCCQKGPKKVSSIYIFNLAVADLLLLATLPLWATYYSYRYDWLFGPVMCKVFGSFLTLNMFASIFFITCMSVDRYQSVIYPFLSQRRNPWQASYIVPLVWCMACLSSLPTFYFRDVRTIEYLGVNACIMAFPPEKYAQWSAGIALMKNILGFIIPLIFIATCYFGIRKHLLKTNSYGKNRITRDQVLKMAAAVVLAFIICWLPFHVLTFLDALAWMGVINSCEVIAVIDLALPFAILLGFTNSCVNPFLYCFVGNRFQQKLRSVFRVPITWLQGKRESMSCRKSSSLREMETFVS

Question: For CCC(CC)Nc1nc(C)c(-c2ccc(OC(F)(F)F)cc2OC)nc1OC, which inhibition [1] is on record?
Answer: The inhibition was greater than 16%.

Question: What about the inhibition [2] of the same compound?
Answer: The inhibition was greater than 16%.

Question: And the inhibition [3]?
Answer: Its inhibition is greater than 16%.

Question: What about the inhibition [4] of the same compound?
Answer: Its inhibition is greater than 16%.

Question: And the inhibition [5]?
Answer: The inhibition was greater than 16%.

Question: What about the inhibition [6] of the same compound?
Answer: Its inhibition is greater than 16%.

Question: And the inhibition [7]?
Answer: Its inhibition is greater than 16%.

Question: And the inhibition [8]?
Answer: Its inhibition is greater than 16%.

Question: What about the inhibition [9] of the same compound?
Answer: Its inhibition is greater than 16%.

Question: What about the inhibition [10] of the same compound?
Answer: Its inhibition is greater than 16%.

Question: What about the inhibition [11] of the same compound?
Answer: The inhibition was greater than 16%.

Question: What about the Activity (Rattus norvegicus [12]) of the same compound?
Answer: The Activity was “Active”.

Question: And the Activity (Rattus norvegicus [13])?
Answer: Its Activity is “Non-toxic”.

Question: What about the Activity (Rattus norvegicus [14]) of the same compound?
Answer: Its Activity is “Non-toxic”.

Question: And the Activity (Rattus norvegicus [15])?
Answer: The Activity was “Non-toxic”.

Question: And the Activity (Rattus norvegicus [16])?
Answer: Its Activity is “Active”.

Question: And the Kp [17]?
Answer: Its Kp is 5.4.

Question: And the Kp [18]?
Answer: Its Kp is 5.4.

Question: And the fraction unbound [19]?
Answer: Its fraction unbound is 0.008.

Question: And the inhibition [20]?
Answer: The inhibition was greater than 16%.

Question: And the inhibition [21]?
Answer: The inhibition was greater than 16%.

Question: What about the inhibition [22] of the same compound?
Answer: Its inhibition is greater than 16%.

Question: And the inhibition [23]?
Answer: Its inhibition is greater than 16%.

Question: And the inhibition [24]?
Answer: The inhibition was greater than 16%.

Question: What about the inhibition [25] of the same compound?
Answer: Its inhibition is greater than 16%.

Question: What about the inhibition [26] of the same compound?
Answer: The inhibition was greater than 16%.

Question: And the inhibition [27]?
Answer: The inhibition was greater than 16%.

Question: What about the inhibition [28] of the same compound?
Answer: Its inhibition is greater than 16%.

Question: And the inhibition [29]?
Answer: The inhibition was greater than 16%.

Question: And the inhibition [30]?
Answer: Its inhibition is greater than 16%.

Question: And the inhibition [31]?
Answer: Its inhibition is greater than 16%.

Question: What about the inhibition [32] of the same compound?
Answer: Its inhibition is greater than 16%.

Question: And the half-life [33]?
Answer: Its half-life is 120 min.

Question: What about the IC50 [34] of the same compound?
Answer: The IC50 was 93 nM.

Question: And the Cmax [35]?
Answer: Its Cmax is 456 ng/mL.

Question: What about the Vd [36] of the same compound?
Answer: Its Vd is 7.8 L/kg.

Question: What about the bioavailability [37] of the same compound?
Answer: The bioavailability was 45%.

Question: And the F (Rattus norvegicus [38])?
Answer: The F was 45%.

Question: And the inhibition [39]?
Answer: Its inhibition is “inactive”.
